Columns and labels:
GLP catalytic SET domain = GLP catalytic SET domain (Homo sapiens, UniProt Q9H9B1); assay: In vitro methylation assay with GLP catalytic SET domain; type: biochemical; settings: [methyl-3H]AdoMet, SDS–PAGE and fluorography / autoradiogram
Procedure, shortened: (§1)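 E. coli-expressed hG9a or hGLP SET domain (1.6 μM) was incubated with 13.0 μM substrate (mDnmt3a N-terminal fragments or other GST-tagged proteins) and 2.8 μM [methyl-3H]AdoMet in 20 mM Tris–HCl pH 8.5 at 30 °C for 8 min. Products were resolved by SDS–PAGE and detected by fluorography/autoradiography.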

[1] = system: DNA methylation, H3K9 methylation, H3K4 methylation; settings: ref [4]; cited from earlier work
G9a catalytic SET domain = G9a catalytic SET domain (Homo sapiens, UniProt Q96KQ7); assay: In vitro methylation assay with G9a catalytic SET domain; type: biochemical; settings: [methyl-3H]AdoMet, 30 °C, 8 min, pH 8.5, SDS–PAGE and fluorography
Procedure, shortened: as §1

MPP8 chromodomain = target: T1, MPP8 chromodomain (Homo sapiens, UniProt Q99549); assay: Co-crystal structure MPP8 chromodomain–hDNMT3AK47me2 peptide; type: binding
T1 sequence (Q99549 59-118 limits assumed): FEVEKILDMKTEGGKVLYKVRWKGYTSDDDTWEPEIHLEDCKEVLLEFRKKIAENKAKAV

GLP catalytic SET domain, sequence (Q9H9B1 1126-1243 limits assumed): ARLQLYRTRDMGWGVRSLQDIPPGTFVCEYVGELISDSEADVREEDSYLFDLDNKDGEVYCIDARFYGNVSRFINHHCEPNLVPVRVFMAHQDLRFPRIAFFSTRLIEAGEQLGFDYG
G9a catalytic SET domain, sequence (Q96KQ7 1038-1155 limits assumed): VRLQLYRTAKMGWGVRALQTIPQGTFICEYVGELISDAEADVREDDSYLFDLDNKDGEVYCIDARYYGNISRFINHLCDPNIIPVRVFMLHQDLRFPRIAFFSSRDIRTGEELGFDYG

| Compound | methylation by GLP (GLP catalytic SET domain) | other results |
| --- | --- | --- |
| Nc1ncn([C@H]2C[C@H](O)[C@@H](CO)O2)c(=O)n1 [5-aza-2′-deoxycytidine] |  | effect on DNA, H3K9 and H3K4 methylation [1]: leads to depletion of DNA methylation and of H3K9 methylation, and a corresponding increase in H3K4 methylation |
| Dnmt3a-N: N-terminal fragment of mouse Dnmt3a (residues 1–274) | methylate the N-terminal fragment of Dnmt3a | methylation by G9a (G9a catalytic SET domain): methylate the N-terminal fragment of Dnmt3a |
| YEPSTTARKVGRPGR [hDNMT3AK47me2] |  | pairwise root-mean-square-deviation to MPP8-H3K9me3 structure (MPP8 chromodomain; 54 pairs of main-chain atoms, vs PDB 3QO2): ~ 0.6 Å; binding mode in MPP8 chromodomain (MPP8 chromodomain; crystal structure (3SVM)): bound in an extended conformation in an acidic cleft of the chromodomain |

The next lines start with results.

| methylation by GLP (GLP catalytic SET domain) | Compound | other results |
| --- | --- | --- |
| eliminates methylation | hDNMT3A K47R (residues 1–223): K47R substitution in hDNMT3A N-terminal domain |  |
| are methylated | hDNMT3A residues 1–94: GST-tagged hDNMT3A N-terminal fragment |  |
| are methylated | hDNMT3A residues 1–223: GST-tagged hDNMT3A N-terminal fragment |  |

Source: publication PMC3286832 (Nature Communications, 2011)
